Results on 23 compounds are retold here after ChEMBL document CHEMBL1127555, “Novel (4-phenylpiperidinyl)- and (4-phenylpiperazinyl)alkyl-spaced esters of 1-phenylcyclopentanecarboxylic acids as potent sigma-selective compounds” (J Med Chem, 1994).

SMILES strings stand for the structures.

As usually defined, the Ki is a measure of affinity in units of concentration, obtained from inhibition or displacement. The low end stands for tighter binding, the high end for weaker binding. Broadly, the inhibition is the change of the read-out against control, counted positive when it falls. Lower therefore signals a weak effect.

For experiment [1], the target named is Sigma 2 receptor. Briefly: The compound was evaluated for affinity at sigma-2 site by inhibition of [3H]1,3-di(2-tolyl)guanidine (DTG) binding in guinea pig brain. The arrangement: species or system Cavia porcellus. In a few lines: (§1)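 Final [3H]DTG 4 nM with varied test concentrations. Incubation 25 °C for 90 min. PEI-soaked GF/B filtration, scintillation counting. Ki from EBDA/LIGAND, at least three determinations in triplicate.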

In experiment [2] the target is T1, Muscarinic acetylcholine receptor M1 (Rattus norvegicus, UniProt P08482).
T1 sequence (P08482 whole entry): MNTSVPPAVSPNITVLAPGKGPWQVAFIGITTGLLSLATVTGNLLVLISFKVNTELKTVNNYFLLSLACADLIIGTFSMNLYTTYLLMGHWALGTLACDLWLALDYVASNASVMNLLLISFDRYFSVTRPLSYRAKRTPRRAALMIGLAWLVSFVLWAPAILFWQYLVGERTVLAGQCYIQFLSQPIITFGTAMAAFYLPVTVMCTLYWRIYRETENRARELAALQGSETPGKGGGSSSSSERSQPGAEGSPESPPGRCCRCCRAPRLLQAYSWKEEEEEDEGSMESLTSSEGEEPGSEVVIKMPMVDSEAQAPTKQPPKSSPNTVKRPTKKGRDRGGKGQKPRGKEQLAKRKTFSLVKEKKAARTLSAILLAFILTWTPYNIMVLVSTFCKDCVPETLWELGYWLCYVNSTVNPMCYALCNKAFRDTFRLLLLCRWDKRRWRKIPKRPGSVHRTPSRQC
Briefly: The nitro derivative RLH-033 shows significant selectivity for the [3H]-(=)-PENT site over muscarinic 1 in rat using [3H]pirenzepine as radioligand.

Experiment [3] has as its target T2, Muscarinic acetylcholine receptor M2 (Rattus norvegicus, UniProt P10980).
T2 sequence (P10980 whole entry): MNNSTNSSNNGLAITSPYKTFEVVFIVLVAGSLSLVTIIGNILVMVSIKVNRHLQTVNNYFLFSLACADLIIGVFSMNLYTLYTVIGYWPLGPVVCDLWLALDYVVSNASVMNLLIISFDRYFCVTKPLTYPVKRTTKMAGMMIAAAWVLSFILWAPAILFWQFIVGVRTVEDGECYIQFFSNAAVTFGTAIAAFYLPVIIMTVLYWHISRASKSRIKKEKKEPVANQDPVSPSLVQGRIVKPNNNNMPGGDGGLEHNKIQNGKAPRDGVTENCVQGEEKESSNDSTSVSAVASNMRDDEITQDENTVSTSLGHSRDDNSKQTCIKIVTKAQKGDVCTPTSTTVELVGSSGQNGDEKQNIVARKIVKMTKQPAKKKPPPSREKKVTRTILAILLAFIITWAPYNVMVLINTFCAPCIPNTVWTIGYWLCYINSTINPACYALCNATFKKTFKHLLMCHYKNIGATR
Kind of experiment: (§2) Binding affinity was measured as selectivity for sigma 1 site over muscarinic (M2) receptor at 10 uM in rat using [3H]QN as radioligand. In a few lines:
(§3)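 Muscarinic binding, M1 in rat cortex with [3H]pirenzepine 0.5 nM and M2 in rat heart with [3H]QNB 0.05 nM.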

For experiment [4], the target named is T1, Muscarinic acetylcholine receptor M1. Briefly: Binding affinity was measured as selectivity for sigma-1 site over muscarinic (M1) receptor in rat using [3H]pirenzepine as radioligand.
In experiment [5] the target is Opioid receptor (Rattus norvegicus) (UniProt P33533+P34975+P33535). Kind of experiment: Binding affinity was measured as selectivity for sigma-1 site over opioid receptor in rat using [3H]naloxone as radioligand at 10 uM.
Opioid receptor (Rattus norvegicus), sequence (P33533 whole entry, looked up): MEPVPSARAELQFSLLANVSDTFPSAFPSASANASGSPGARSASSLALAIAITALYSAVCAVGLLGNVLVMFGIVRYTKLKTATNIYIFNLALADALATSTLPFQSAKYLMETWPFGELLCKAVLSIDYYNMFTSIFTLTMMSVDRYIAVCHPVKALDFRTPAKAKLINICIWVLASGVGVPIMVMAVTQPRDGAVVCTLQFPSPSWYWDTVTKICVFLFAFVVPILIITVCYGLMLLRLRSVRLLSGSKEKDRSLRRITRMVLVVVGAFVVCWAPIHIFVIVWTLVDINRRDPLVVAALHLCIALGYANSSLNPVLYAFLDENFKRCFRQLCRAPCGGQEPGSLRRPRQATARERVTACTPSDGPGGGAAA
Opioid receptor (Rattus norvegicus), sequence (P33535 whole entry, looked up): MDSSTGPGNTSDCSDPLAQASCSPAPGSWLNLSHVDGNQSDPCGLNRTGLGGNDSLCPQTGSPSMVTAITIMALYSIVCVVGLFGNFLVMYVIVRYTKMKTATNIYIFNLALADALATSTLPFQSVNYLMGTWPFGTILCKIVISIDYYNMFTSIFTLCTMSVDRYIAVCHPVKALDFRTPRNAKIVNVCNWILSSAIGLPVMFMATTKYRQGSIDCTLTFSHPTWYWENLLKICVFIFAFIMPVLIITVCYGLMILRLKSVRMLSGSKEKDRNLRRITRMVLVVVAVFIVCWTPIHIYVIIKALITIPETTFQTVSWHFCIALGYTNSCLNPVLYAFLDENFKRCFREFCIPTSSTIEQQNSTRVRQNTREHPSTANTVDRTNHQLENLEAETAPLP
Opioid receptor (Rattus norvegicus), sequence (P34975 whole entry, looked up): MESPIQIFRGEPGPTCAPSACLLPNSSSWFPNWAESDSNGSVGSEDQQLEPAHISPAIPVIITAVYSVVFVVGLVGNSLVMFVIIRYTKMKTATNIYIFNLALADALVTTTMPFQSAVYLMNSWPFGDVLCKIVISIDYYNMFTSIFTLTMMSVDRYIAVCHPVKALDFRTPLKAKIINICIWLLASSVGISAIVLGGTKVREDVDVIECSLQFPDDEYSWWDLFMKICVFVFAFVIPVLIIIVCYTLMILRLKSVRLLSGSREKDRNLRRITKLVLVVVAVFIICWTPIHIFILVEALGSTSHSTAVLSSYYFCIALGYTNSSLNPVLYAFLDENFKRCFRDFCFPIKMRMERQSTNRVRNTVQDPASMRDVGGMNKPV
For experiment [6], the target named is T3, D(1A) dopamine receptor (Rattus norvegicus, UniProt P18901). Kind of experiment: The nitro derivative RLH-033 shows significant selectivity for the [3H]-(=)-PENT site over […] in rat using [3H]SCH-23390 as radioligand.
T3 sequence (P18901 whole entry): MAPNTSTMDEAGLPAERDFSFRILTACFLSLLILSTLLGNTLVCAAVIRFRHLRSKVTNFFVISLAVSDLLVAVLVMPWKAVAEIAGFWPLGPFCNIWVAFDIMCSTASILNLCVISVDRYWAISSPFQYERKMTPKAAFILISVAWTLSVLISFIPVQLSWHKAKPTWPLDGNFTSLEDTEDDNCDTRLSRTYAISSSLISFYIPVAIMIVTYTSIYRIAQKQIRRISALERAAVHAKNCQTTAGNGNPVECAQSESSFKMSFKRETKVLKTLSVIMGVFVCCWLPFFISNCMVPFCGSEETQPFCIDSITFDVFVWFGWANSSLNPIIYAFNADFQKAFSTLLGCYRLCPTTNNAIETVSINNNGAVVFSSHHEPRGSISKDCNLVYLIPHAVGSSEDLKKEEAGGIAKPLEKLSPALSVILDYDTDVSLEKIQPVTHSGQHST
A short description of experiment [7]: Binding affinity for sigma-1 site over dopamine (D2) receptor in rat using [3H]spiperone as radioligand.
Experiment [8] deals with T2, Muscarinic acetylcholine receptor M2. Kind of experiment: The nitro derivative RLH-033 shows significant selectivity for the [3H]-(=)-PENT site over muscarinic 2 in rat using [3H]QN as radioligand.
The nature of experiment [9]: Binding affinity for sigma-1 site over dopamine receptor D1 in rat using [3H]SCH-23390 as radioligand.
Experiment [10] addresses T4, Glutamate NMDA receptor (Rattus norvegicus) (UniProt P35439+Q00959+Q00960+Q00961+Q62645+Q8VHN2+Q9R1M7). Kind of experiment: Binding affinity was measured as selectivity for sigma-1 site over phencyclidine (PCP) receptor in rat using [3H]TCP as radioligand at 10 uM.
Experiment [11] concerns the target T5, D(2) dopamine receptor (Rattus norvegicus, UniProt P61169). Kind of experiment: The nitro derivative RLH-033 shows significant selectivity for the [3H]-(=)-PENT site over dopamine 2 in rat using [3H]SCH-23390 as radioligand.
Experiment [12] has as its target T4, Glutamate NMDA receptor (Rattus norvegicus). Briefly: Binding affinity was measured as selectivity for sigma-1 site over N-methyl-D-aspartate (NMDA) receptor in rat using [3H]CGS-19,755 as radioligand at 10 uM.
The target in experiment [13] is T2, Muscarinic acetylcholine receptor M2. Briefly: Binding affinity was measured against muscarinic (M2) receptor at 10 uM in rat using [3H]QN as radioligand.
The target of experiment [14] is T4, Glutamate NMDA receptor (Rattus norvegicus). Kind of experiment: Binding affinity was measured against N-methyl-D-aspartate (NMDA) receptor in rat using [3H]CGS-19,755 as radioligand at 10 uM.
In experiment [15] the target is T5, D(2) dopamine receptor. Kind of experiment: Binding affinity was measured against dopamine (D2) receptor in rat using [3H]spiperone as radioligand.
For experiment [16], the target named is T4, Glutamate NMDA receptor (Rattus norvegicus). Kind of experiment: Binding affinity was measured against phencyclidine (PCP) receptor in rat using [3H]-TCP as radioligand at 10 uM.
The target of experiment [17] is T3, D(1A) dopamine receptor. Kind of experiment: Binding affinity was measured against dopamine receptor D1 in rat using [3H]SCH-23390 as radioligand.
Experiment [18] addresses Sigma 2 receptor. Briefly: Affinity at sigma-2 site by inhibition of [3H]1,3-di(2-tolyl)guanidine (DTG) binding in guinea pig brain. The arrangement: species or system Cavia porcellus. In a few lines:
as §1

Experiment [19] deals with T6, Opioid receptor (Rattus norvegicus, UniProt P33533+P34975+P33535). Briefly: Binding affinity was measured as selectivity for sigma-1 site over opioid receptor in rat using [3H]naloxone as radioligand.
The target of experiment [20] is T1, Muscarinic acetylcholine receptor M1. Briefly: Binding affinity was measured as selectivity for sigma-1 site over muscarinic (M1) receptor in rat.
Experiment [21] addresses Glutamate NMDA receptor. Briefly: Binding affinity was measured as selectivity for sigma-1 site over phencyclidine (PCP) receptor in rat using [3H]TCP as radioligand.
The target in experiment [22] is T7, Muscarinic acetylcholine receptor M2 (Rattus norvegicus) (UniProt P10980).
T7 sequence (whole entry): T2 sequence (P10980 whole entry)
The description is as §2. In a few lines: as §3

Experiment [23] has as its target T5, D(2) dopamine receptor. Briefly: Iodo derivative shows a potent sigma binding ligand, had some affinity for D2 site in rat.
The target in experiment [24] is T1, Muscarinic acetylcholine receptor M1. Briefly: Binding affinity was measured against muscarinic (M1) receptor in rat using [3H]pirenzepine as radioligand.
The target in experiment [25] is T6, Opioid receptor. Kind of experiment: Binding affinity was measured against opioid receptor in rat using [3H]naloxone as radioligand.
Experiment [26] deals with Glutamate NMDA receptor. Briefly: Binding affinity was measured against phencyclidine (PCP) receptor in rat using [3H]TCP as radioligand.

T5 sequence (P61169 whole entry): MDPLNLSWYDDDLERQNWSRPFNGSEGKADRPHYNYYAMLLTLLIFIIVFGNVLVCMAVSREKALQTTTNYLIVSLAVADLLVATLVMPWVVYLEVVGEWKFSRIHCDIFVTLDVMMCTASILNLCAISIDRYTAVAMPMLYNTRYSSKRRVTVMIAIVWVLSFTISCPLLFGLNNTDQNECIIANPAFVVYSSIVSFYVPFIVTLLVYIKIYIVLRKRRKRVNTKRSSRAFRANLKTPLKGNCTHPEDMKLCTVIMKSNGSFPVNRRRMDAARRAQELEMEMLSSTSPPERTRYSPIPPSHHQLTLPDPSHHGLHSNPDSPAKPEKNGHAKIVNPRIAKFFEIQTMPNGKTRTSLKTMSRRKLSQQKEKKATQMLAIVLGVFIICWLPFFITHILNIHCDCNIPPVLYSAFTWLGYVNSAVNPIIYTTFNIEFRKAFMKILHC

Compound `O=C(OCCCCCN1CCC(c2ccccc2)CC1)C1(c2ccccc2)CCCC1` registered a Ki at Sigma 2 receptor [1] of 1.05 nM.

`O=C(OCCCCCCN1CCC(c2ccccc2)CC1)C1(c2ccccc2)CCCC1` gave a Ki at Sigma 2 receptor [1] of 1.88 nM.

`O=C(OCCN1CCN(c2ccccc2)CC1)C1(c2ccc(Cl)cc2)CCCC1` came in with a Ki at Sigma 2 receptor [1] of 763 nM.

Regarding `O=C(OCCN1CCC(c2ccccc2)CC1)C1(c2ccc([N+](=O)[O-])cc2)CCCC1`, the Ki in experiment [2] was > 17600 nM; in experiment [3], 1710 nM; on Sigma 2 receptor [1] it was 3.93 nM; in experiment [4], 880 nM; on D(1A) dopamine receptor [6], > 58000 nM; in experiment [7], 350 nM. Besides, the Ki was > 34200 nM in experiment [8], 2900 nM in experiment [9] and > 7000 nM on D(2) dopamine receptor [11]. Moreover, the inhibition came out at 42% in experiment [5], 7% in [10] and 12% in experiment [12].

In the case of `O=C(OCCCN1CCC(c2ccccc2)CC1)C1(c2ccc([N+](=O)[O-])cc2)CCCC1`, affinity on Sigma 2 receptor [1] was put at a Ki of 0.88 nM.

`O=C(OCCN1CCC(c2ccccc2)CC1)C1(c2ccc(Cl)cc2)CCCC1` yielded a Ki at Sigma 2 receptor [1] of 23.9 nM.

On to `COc1ccc2c(c1)[C@]13CCCC[C@@H]1[C@H](C2)N(C)CC3` [DEXTROMETHORPHAN], for which the Ki in experiment [13] was > 10000 nM. Further, the inhibition in experiment [14] worked out at 2%.

In [14], `O=C(CCCN1CCC(O)(c2ccc(Cl)cc2)CC1)c1ccc(F)cc1` gave an inhibition of 25%.

On to `CCN(CC)CCOC(=O)C1(c2ccccc2)CCCC1`, for which the results for the Ki on D(2) dopamine receptor [15], on D(1A) dopamine receptor [17] and at Sigma 2 receptor [18] were > 500 nM, > 1000 nM and 658 nM, respectively. The inhibition in [16] was determined as 11%; in experiment [14], 19%.

Consider `O=C(OCCCN1CCC(c2ccccc2)CC1)C1(c2ccc(Cl)cc2)CCCC1`, for which, on Sigma 2 receptor [1], the affinity, expressed as Ki, was 4.41 nM.

With `Cc1ccccc1NC(=N)Nc1ccccc1C`, the Ki in experiment [3] is 2960 nM; on Opioid receptor [19], 3950 nM; in experiment [20], 744 nM; on Glutamate NMDA receptor [21] it was 6690 nM; in experiment [7], > 5000 nM; in experiment [9], > 5000 nM. The inhibition in experiment [12] came out at 0%.

Consider `COc1ccc(C2(C(=O)OCCCN3CCC(c4ccccc4)CC3)CCCC2)cc1`, for which the results for the Ki (on Sigma 2 receptor [1]; in [7]; in [9]) were 1.71 nM, 1000 nM and 6000 nM, respectively.

Take `N#Cc1ccc(C2(C(=O)OCCN3CCC(c4ccccc4)CC3)CCCC2)cc1`: the Ki at Sigma 2 receptor [1] is 26.8 nM; in experiment [7], 195 nM; in experiment [9], > 1000 nM.

Regarding `O=C(OCCCCN1CCC(c2ccccc2)CC1)C1(c2ccccc2)CCCC1`, the Ki amounted to 0.69 nM on Sigma 2 receptor [1], 470 nM in experiment [7] and 3100 nM in experiment [9].

With `O=C(OCCCN1CCC(c2ccccc2)CC1)C1(c2ccccc2)CCCC1`, the inhibitory constant (Ki) stood at 670 nM in [3]; 1.17 nM at Sigma 2 receptor [1]; 170 nM in experiment [20]; 1200 nM in experiment [7]; 10000 nM in experiment [9].

`O=C(OCCN1CCC(c2ccccc2)CC1)C1(c2ccccc2)CCCC1`: the Ki at Sigma 2 receptor [1] was 52.3 nM; in [4] it was 170 nM; in experiment [7] it was 1100 nM; in experiment [9], 4900 nM. Besides, the inhibition in experiment [5] worked out at 63%; in experiment [22], 20%; in experiment [10], 8%; in experiment [12] it was 15%.

Regarding `O=C(OCCN1CCN(c2ccccc2)CC1)C1(c2ccc(I)cc2)CCCC1`, the inhibition constant Ki was 293 nM at Sigma 2 receptor [1], 215 nM in experiment [7] and 650 nM in experiment [9]. In addition, the inhibition in [5] was found to be 25%; in [10] it was 7%.

As for `O=C(OCCN1CCC(c2ccccc2)CC1)C1(c2ccc(I)cc2)CCCC1`, the inhibition constant (Ki) at Sigma 2 receptor [1] was 52 nM; in [9], > 1000 nM; on D(2) dopamine receptor [23], 55 nM. Moreover, the results for the inhibition in experiment [5] and in [10] were 25% and 8%, respectively.

Regarding `CC(C)=CCN1CC[C@]2(C)c3cc(O)ccc3C[C@H]1[C@H]2C` (single isomer, unassigned) [(+)-PENTAZOCINE], the Ki is > 5000 nM on D(2) dopamine receptor [15]; 225 nM in experiment [24]; 525 nM in [13]; > 5000 nM at D(1A) dopamine receptor [17]; 651 nM on Opioid receptor [25]; 4190 nM on Glutamate NMDA receptor [26].

With `O=C(OCCN1CCN(c2ccccc2)CC1)C1(c2ccccc2)CCCC1`, the results for the inhibitory constant (Ki) (at Sigma 2 receptor [1]; in experiment [20]; in experiment [7]) were 696 nM, 1470 nM and > 500 nM, respectively. For the same compound, the inhibition worked out at 43% in experiment [5], 98% in [22], 1% in [10] and 7% in [12].

In turn, `COc1ccc(C2(C(=O)OCCN3CCC(c4ccccc4)CC3)CCCC2)cc1` yielded a Ki on Sigma 2 receptor [1] of 31.8 nM.

Take `O=C(OCCN1CCN(c2ccccc2)CC1)C1(c2ccc([N+](=O)[O-])cc2)CCCC1`: the Ki on Sigma 2 receptor [1] came out at 30.3 nM; in experiment [7] it was 500 nM; in [9], 1000 nM. The inhibition in [5] was 25%; in [10], 10%; in experiment [12] it was 19%.

On Sigma 2 receptor [1], `O=C(OCCCN1CCC(c2ccccc2)CC1)C1(c2ccc(I)cc2)CCCC1` displayed a Ki of 6.49 nM.
